Published values gathered from unrelated publications.
Compare with care: the assays were run in different laboratories.
Target: Serine/threonine-protein kinase N1 (PKN1, Homo sapiens, UniProt Q16512)

c1cnn2ncc(-c3ccnc(N4CCC45COC5)n3)c2c1  remaining binding (binding; 1 µM): 87%
C=CC(=O)N1CCC(C(=O)NCC(=O)N2CCN(c3nc(-c4cnc(N)nc4C(F)F)nc(N4CCOCC4)n3)CC2)CC1  remaining binding (binding; competition with immobilised ligand; 1 µM): 83%
O=C(Nc1cnc(Oc2ccc(F)cc2)nc1)N1CCc2ncccc2[C@@H]1c1ccc(F)cc1  remaining binding (cell-free assay; competition with immobilised ligand; 1 µM): 95%
O=C(c1ccc(Nc2ncc(Cl)c(-c3cc4ccccc4s3)n2)cc1)N1CCC(N2CCCC2)CC1  remaining binding (binding; competition with immobilised ligand; 1 µM): 3.4%
CN(C)c1nccc(-c2cnc3ncccn23)n1  remaining binding (binding; 1 µM): 100%
Cc1cc(C)c(-n2ccn3nc(-c4cccnc4)cc23)cc1NC(=O)c1cc(C#N)cc(S(F)(F)(F)(F)F)c1  remaining binding (cell-free assay; competition with immobilised ligand; 0.1 µM): 96.7%
C[C@@H]1CCN(c2nccc(-c3cnn4ncccc34)n2)C1  remaining binding (binding; 1 µM): 84%
COc1cnc(Nc2cccc(S(N)(=O)=O)c2)nc1N1CCN(c2ccccc2)C(=O)C1  remaining binding (binding; competition with immobilised ligand; 1 µM): 98%
CCOCCn1cc(C(=O)Nc2ccc(-n3nc(-c4cccnc4)cc3C(F)(F)F)cn2)ccc1=O  remaining binding (cell-free assay; competition with immobilised ligand; 1 µM): 76%
COc1ncc2cc3ccccc3nc2c1C#N  remaining binding (cell-free assay; competition with immobilised ligand; 5 µM): 100%
O=C(NCC1CCOCC1)c1n[nH]cc1NC(=O)c1c(F)cccc1F  remaining binding (binding; competition with immobilised ligand; 1 µM): 100%
N[C@H]1CCN(c2nccc(-c3cnn4ncccc34)n2)C1  remaining binding (binding; 1 µM): 86%
CCN1CCN(Cc2ccc(C(=O)Nc3ccc(C)c(Oc4ccc5c(c4)CC(=O)N5)c3)cc2C(F)(F)F)CC1  remaining binding (binding; competition with immobilised ligand; 1 µM): 100%
CC1=C(C#N)C(c2ccc3c(c2)c(NC(=O)c2ccccc2C)nn3C)C(C#N)=C(C)N1  remaining binding (cell-free assay; competition with immobilised ligand; 1 µM): 78%
CC1CCCN1c1nccc(-c2cnn3ncccc23)n1 (stereo not shown)  remaining binding (binding; 1 µM): 100%
COc1ccc2c(c1)O[C@@H](c1ccc(OC)c(OC)c1)C[C@H]2NC(=O)C1(c2ccc3c(c2)OC(F)(F)O3)CC1  remaining binding (cell-free assay; competition with immobilised ligand; 1 µM): 96%
F[C@@H]1CCN(c2nccc(-c3cnn4ncccc34)n2)C1  remaining binding (binding; 1 µM): 100%
O=C(c1ccc(Nc2nccc(-c3cc4ccccc4s3)n2)cc1)N1CCC(N2CCCC2)CC1  remaining binding (binding; competition with immobilised ligand; 1 µM): 12%
O=C1CCc2cc(Nc3cc(OC4CCOCC4)c([N+](=O)[O-])cc3Cl)ccc2N1  remaining binding (cell-free assay; competition with immobilised ligand; 1 µM): 100%
Cc1cnn2ncc(-c3ccnc(N(C)C)n3)c2c1  remaining binding (binding; 1 µM): 99%
CCc1ccccc1C(=O)Nc1n[nH]c2c(C)c(F)c(C3C(C#N)=C(C)N(C)C(C)=C3C#N)cc12  remaining binding (cell-free assay; competition with immobilised ligand; 1 µM): 100%
O=C(NCCCN1CCOCC1)c1ccc(Nc2nccc(-c3cc4ccccc4s3)n2)cc1  remaining binding (binding; competition with immobilised ligand; 1 µM): 37%
